# Legend:
# Salmonella typhimurium [1] = assay: Mutagenicity in Salmonella typhimurium TA100 at 1.25 mg/ml after 48 hrs by AMES MPF assay in absence of Sprague-Dawley rat liver microsomal S9 fraction relative to baseline; type: toxicity, organism-based; settings: salmonella enterica subsp. enterica serovar typhimurium
# How it was run: (§1)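 Ames MPF fluctuation test with TA98/TA100. Overnight cultures (37 °C, 14–16 h) mixed with exposure medium; ±Aroclor-1254-induced rat liver S9 (final 4.5% v/v). Compounds in DMSO, 0.156–5 mg/mL. 90 min exposure at 37 °C, then indicator medium; 48 wells per concentration, 48 h at 37 °C, in triplicate. Yellow wells counted; fold induction over baseline (mean + 1 SD of zero-dose control).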
# Fusarium solani = assay: Antifungal activity against Fusarium solani NRRL 13414 after 72 hrs by broth microdilution assay; type: functional; settings: NRRL 13414, 72 h
# How it was run: (§2)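 Compounds dissolved in DMSO, diluted in sterile distilled water from 4 to 0.0039 mg/mL. Molds grown on PDA at 25 °C for 5 days, suspended in double-strength PDB at 10⁵ spores/mL. Incubated at 25 °C for 72 h; mycelial growth read under stereo microscope. MIC = lowest concentration inhibiting visible growth. Ketoconazole reference.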
# Aspergillus parasiticus = assay: Antifungal activity against Aspergillus parasiticus NRRL 465 after 72 hrs by broth microdilution assay; type: functional; settings: NRRL 465, 72 h; how it was run: as §2
# Salmonella typhimurium [2] = assay: Mutagenicity in Salmonella typhimurium TA98 at 5 mg/ml after 48 hrs by AMES MPF assay in absence of Sprague-Dawley rat liver microsomal S9 fraction relative to baseline; type: toxicity, organism-based; settings: salmonella enterica subsp. enterica serovar typhimurium; how it was run: as §1
# [3] = Cytotoxicity against mouse NIH/3T3 cells after 24 hrs by XTT assay; type: cell-based; settings: NIH3T3, 24 h
# How it was run: (§3)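 A549 cells in RPMI and NIH/3T3 cells in DMEM, each with fetal calf serum, antibiotics and 7.5% NaHCO₃, at 37 °C, 5% CO₂. Seeded at 20,000 cells/well, 24 h, then compounds added in medium at 500–3.9 doses (final DMSO <0.1%) for 24 h. XTT read after 3 h at 480 nm (ref 680 nm). IC₅₀ by non-linear regression; triplicates; cisplatin control.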
# Candida albicans = assay: Antifungal activity against Candida albicans ATCC 90028 after 48 hrs by broth microdilution assay; type: functional; settings: ATCC 90028, 48 h
# How it was run: (§4)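 Broth microdilution of DMSO stocks serially diluted in sterile water (4 to 0.0039 mg/mL). Yeasts grown on SDA at 37 °C for 24 h, suspended in double-strength PDB at 10⁵ spores/mL. Incubated at 37 °C for 48 h, then sprayed with 0.5% aqueous TTC. MIC = lowest concentration inhibiting visible growth. Ketoconazole reference.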
# Salmonella typhimurium [4] = assay: Mutagenicity in Salmonella typhimurium TA98 at 0.156 mg/ml after 48 hrs by AMES MPF assay in presence of Sprague-Dawley rat liver microsomal S9 fraction relative to baseline; type: toxicity, organism-based; settings: salmonella enterica subsp. enterica serovar typhimurium; how it was run: as §1
# Pichia kudriavzevii = assay: Antifungal activity against Candida krusei NRLL Y 7179 after 48 hrs by broth microdilution assay; type: functional; settings: NRLL Y 7179, 48 h; how it was run: as §4
# Salmonella typhimurium [5] = assay: Mutagenicity in Salmonella typhimurium TA100 at 5 mg/ml after 48 hrs by AMES MPF assay in presence of Sprague-Dawley rat liver microsomal S9 fraction relative to baseline; type: toxicity, organism-based; settings: salmonella enterica subsp. enterica serovar typhimurium; how it was run: as §1
# Salmonella typhimurium [6] = assay: Mutagenicity in Salmonella typhimurium TA98 at 2.5 mg/ml after 48 hrs by AMES MPF assay in presence of Sprague-Dawley rat liver microsomal S9 fraction relative to baseline; type: toxicity, organism-based; settings: salmonella enterica subsp. enterica serovar typhimurium; how it was run: as §1
# Salmonella typhimurium [7] = assay: Mutagenicity in Salmonella typhimurium TA98 at 1.25 mg/ml after 48 hrs by AMES MPF assay in absence of Sprague-Dawley rat liver microsomal S9 fraction relative to baseline; type: toxicity, organism-based; settings: salmonella enterica subsp. enterica serovar typhimurium; how it was run: as §1
# Salmonella typhimurium [8] = assay: Mutagenicity in Salmonella typhimurium TA98 at 2.5 mg/ml after 48 hrs by AMES MPF assay in absence of Sprague-Dawley rat liver microsomal S9 fraction relative to baseline; type: toxicity, organism-based; settings: salmonella enterica subsp. enterica serovar typhimurium; how it was run: as §1
# Aspergillus niger = assay: Antifungal activity against Aspergillus niger ATCC 1094 after 72 hrs by broth microdilution assay; type: functional; settings: ATCC 1094, 72 h; how it was run: as §2
# Salmonella typhimurium [9] = assay: Mutagenicity in Salmonella typhimurium TA100 at 0.625 mg/ml after 48 hrs by AMES MPF assay in presence of Sprague-Dawley rat liver microsomal S9 fraction relative to baseline; type: toxicity, organism-based; settings: salmonella enterica subsp. enterica serovar typhimurium; how it was run: as §1
# Candida tropicalis = assay: Antifungal activity against Candida tropicalis NRLL Y 12968 after 48 hrs by broth microdilution assay; type: functional; settings: NRLL Y 12968, 48 h; how it was run: as §4
# Nakaseomyces glabratus = assay: Antifungal activity against Candida glabrata clinical isolate after 48 hrs by broth microdilution assay; type: functional; how it was run: as §4
# Salmonella typhimurium [10] = assay: Mutagenicity in Salmonella typhimurium TA98 at 0.3125 mg/ml after 48 hrs by AMES MPF assay in presence of Sprague-Dawley rat liver microsomal S9 fraction relative to baseline; type: toxicity, organism-based; settings: salmonella enterica subsp. enterica serovar typhimurium; how it was run: as §1
# Salmonella typhimurium [11] = assay: Mutagenicity in Salmonella typhimurium TA98 at 0.156 mg/ml after 48 hrs by AMES MPF assay in absence of Sprague-Dawley rat liver microsomal S9 fraction relative to baseline; type: toxicity, organism-based; settings: salmonella enterica subsp. enterica serovar typhimurium; how it was run: as §1
# Salmonella typhimurium [12] = assay: Mutagenicity in Salmonella typhimurium TA98 at 1.25 mg/ml after 48 hrs by AMES MPF assay in presence of Sprague-Dawley rat liver microsomal S9 fraction relative to baseline; type: toxicity, organism-based; settings: salmonella enterica subsp. enterica serovar typhimurium; how it was run: as §1
# Salmonella typhimurium [13] = assay: Mutagenicity in Salmonella typhimurium TA100 at 0.3125 mg/ml after 48 hrs by AMES MPF assay in absence of Sprague-Dawley rat liver microsomal S9 fraction relative to baseline; type: toxicity, organism-based; settings: salmonella enterica subsp. enterica serovar typhimurium; how it was run: as §1
# Salmonella typhimurium [14] = assay: Mutagenicity in Salmonella typhimurium TA100 at 0.156 mg/ml after 48 hrs by AMES MPF assay in presence of Sprague-Dawley rat liver microsomal S9 fraction relative to baseline; type: toxicity, organism-based; settings: salmonella enterica subsp. enterica serovar typhimurium; how it was run: as §1
# Salmonella typhimurium [15] = assay: Mutagenicity in Salmonella typhimurium TA98 at 0.625 mg/ml after 48 hrs by AMES MPF assay in presence of Sprague-Dawley rat liver microsomal S9 fraction relative to baseline; type: toxicity, organism-based; settings: salmonella enterica subsp. enterica serovar typhimurium; how it was run: as §1
# Salmonella typhimurium [16] = assay: Mutagenicity in Salmonella typhimurium TA100 at 0.156 mg/ml after 48 hrs by AMES MPF assay in absence of Sprague-Dawley rat liver microsomal S9 fraction relative to baseline; type: toxicity, organism-based; settings: salmonella enterica subsp. enterica serovar typhimurium; how it was run: as §1
# Candida parapsilosis = assay: Antifungal activity against Candida parapsilosis NRLL Y 12696 after 48 hrs by broth microdilution assay; type: functional; settings: Lodderomyces parapsilosis, NRLL Y 12696, 48 h; how it was run: as §4
# Salmonella typhimurium [17] = assay: Mutagenicity in Salmonella typhimurium TA100 at 2.5 mg/ml after 48 hrs by AMES MPF assay in presence of Sprague-Dawley rat liver microsomal S9 fraction relative to baseline; type: toxicity, organism-based; settings: salmonella enterica subsp. enterica serovar typhimurium; how it was run: as §1
# Salmonella typhimurium [18] = assay: Mutagenicity in Salmonella typhimurium TA98 at 0.3125 mg/ml after 48 hrs by AMES MPF assay in absence of Sprague-Dawley rat liver microsomal S9 fraction relative to baseline; type: toxicity, organism-based; settings: salmonella enterica subsp. enterica serovar typhimurium; how it was run: as §1
# Salmonella typhimurium [19] = assay: Mutagenicity in Salmonella typhimurium TA98 at 5 mg/ml after 48 hrs by AMES MPF assay in presence of Sprague-Dawley rat liver microsomal S9 fraction relative to baseline; type: toxicity, organism-based; settings: salmonella enterica subsp. enterica serovar typhimurium; how it was run: as §1
# Salmonella typhimurium [20] = assay: Mutagenicity in Salmonella typhimurium TA100 at 1.25 mg/ml after 48 hrs by AMES MPF assay in presence of Sprague-Dawley rat liver microsomal S9 fraction relative to baseline; type: toxicity, organism-based; settings: salmonella enterica subsp. enterica serovar typhimurium; how it was run: as §1
# [Candida] zeylanoides = Antifungal activity against Candida zeylanoides NRLL Y 1774 after 48 hrs by broth microdilution assay; type: functional; settings: Dujonia zeylanoides, NRLL Y 1774, 48 h; how it was run: as §4
# Salmonella typhimurium [21] = assay: Mutagenicity in Salmonella typhimurium TA98 at 0.625 mg/ml after 48 hrs by AMES MPF assay in absence of Sprague-Dawley rat liver microsomal S9 fraction relative to baseline; type: toxicity, organism-based; settings: salmonella enterica subsp. enterica serovar typhimurium; how it was run: as §1
# Salmonella typhimurium [22] = assay: Mutagenicity in Salmonella typhimurium TA100 at 2.5 mg/ml after 48 hrs by AMES MPF assay in absence of Sprague-Dawley rat liver microsomal S9 fraction relative to baseline; type: toxicity, organism-based; settings: salmonella enterica subsp. enterica serovar typhimurium; how it was run: as §1
# Salmonella typhimurium [23] = assay: Mutagenicity in Salmonella typhimurium TA100 at 5 mg/ml after 48 hrs by AMES MPF assay in absence of Sprague-Dawley rat liver microsomal S9 fraction relative to baseline; type: toxicity, organism-based; settings: salmonella enterica subsp. enterica serovar typhimurium; how it was run: as §1
# Salmonella typhimurium [24] = assay: Mutagenicity in Salmonella typhimurium TA100 at 0.625 mg/ml after 48 hrs by AMES MPF assay in absence of Sprague-Dawley rat liver microsomal S9 fraction relative to baseline; type: toxicity, organism-based; settings: salmonella enterica subsp. enterica serovar typhimurium; how it was run: as §1
# Aspergillus flavus = assay: Antifungal activity against Aspergillus flavus NRRL 980 after 72 hrs by broth microdilution assay; type: functional; settings: NRRL 980, 72 h; how it was run: as §2
# A549 = assay: Antiproliferative activity against human A549 cells after 24 hrs by XTT assay; type: functional, cell-based; settings: A549, 24 h; how it was run: as §3
# Salmonella typhimurium [25] = assay: Mutagenicity in Salmonella typhimurium TA100 at 0.3125 mg/ml after 48 hrs by AMES MPF assay in presence of Sprague-Dawley rat liver microsomal S9 fraction relative to baseline; type: toxicity, organism-based; settings: salmonella enterica subsp. enterica serovar typhimurium; how it was run: as §1
smiles,measurement,setting,value
Fc1ccc(C2CC(c3ccc(Cl)s3)=NN2c2nc(-c3ccc(Br)cc3)cs2)cc1 (stereo unspecified),fold change (FC),Salmonella typhimurium [1],0
same,MIC,Fusarium solani,250 µg/mL
same,MIC,Aspergillus parasiticus,250 µg/mL
same,fold change (FC),Salmonella typhimurium [2],0
same,IC50,[3],> 500 µg/mL
same,MIC,Candida albicans,250 µg/mL
same,fold change (FC),Salmonella typhimurium [4],0.68
same,MIC,Pichia kudriavzevii,250 µg/mL
same,fold change (FC),Salmonella typhimurium [5],2.54
same,fold change (FC),Salmonella typhimurium [6],0.68
same,fold change (FC),Salmonella typhimurium [7],0
same,fold change (FC),Salmonella typhimurium [8],0
same,MIC,Aspergillus niger,250 µg/mL
same,fold change (FC),Salmonella typhimurium [9],3.92
same,MIC,Candida tropicalis,250 µg/mL
same,MIC,Nakaseomyces glabratus,125 µg/mL
same,fold change (FC),Salmonella typhimurium [10],0.81
same,fold change (FC),Salmonella typhimurium [11],0
same,fold change (FC),Salmonella typhimurium [12],0.81
same,fold change (FC),Salmonella typhimurium [13],1
same,fold change (FC),Salmonella typhimurium [14],2.77
same,fold change (FC),Salmonella typhimurium [15],0.95
same,fold change (FC),Salmonella typhimurium [16],1
same,MIC,Candida parapsilosis,250 µg/mL
same,fold change (FC),Salmonella typhimurium [17],3.92
same,fold change (FC),Salmonella typhimurium [18],0.32
same,fold change (FC),Salmonella typhimurium [19],0.81
same,fold change (FC),Salmonella typhimurium [20],5.08
same,MIC,[Candida] zeylanoides,250 µg/mL
same,fold change (FC),Salmonella typhimurium [21],0
same,fold change (FC),Salmonella typhimurium [22],0.33
same,fold change (FC),Salmonella typhimurium [23],2
same,fold change (FC),Salmonella typhimurium [24],0.33
same,MIC,Aspergillus flavus,125 µg/mL
same,IC50,A549,62.5 µg/mL
same,fold change (FC),Salmonella typhimurium [25],3.92

# — ChEMBL document CHEMBL3407339, “A novel series of thiazolyl-pyrazoline derivatives: synthesis and evaluation of antifungal activity, cytotoxicity and genotoxicity” (Eur J Med Chem, 2015)
